The subject of data set [1] is jejuno-ileum. Put plainly: In-situ rabbit intestinal perfusion, jejuno-ileum. The data set is classed as in vivo. Summed up: (§1)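 Rabbits were anaesthetised with IM chlorpromazine 2 mg/kg, then ketamine 45 mg/kg twice at a 15 min interval. The segment was cannulated (duodenum 15 cm, jejuno-ileum 30 cm) and rinsed with 37 °C saline. Test compound at 30 μg/ml in PBS with 10% v/v PEG 200 was perfused at 0.27 ml/min. Effluent was collected every 10 min for 2 h, weighed and assayed by HPLC-UV at 210 nm. Fa, ARL and L95% came from second-hour, water-flux-corrected Cout/Cin. Pathway was judged from PeA dependence on water flux.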

Data set [2] relates to duodenum. Put plainly: In-situ rabbit intestinal perfusion, duodenum. The data set is classed as in vivo. The gist of the method: as §1
The nature of data set [3]: Dissolution studies. Particulars: 50 rpm. The data set is classed as physicochemical. Summed up:
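900 ml medium (0.01 M phosphate buffer), 37 ± 0.5 °C. Load: 400 mg test compound or equivalent; formulations contained avicel and aerosil. 5 ml samples withdrawn at 5, 10, 15, 30, 45 and 60 min, filtered (0.45 μm) and replaced with fresh medium. Quantified by reversed-phase C18 HPLC (0.02 M KH2PO4 pH 6.8:acetonitrile 25:75). Cumulative amount dissolved expressed as % of load. Triplicates.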

Where [4] appears, read: SEM in brackets, n = 3, listed as lopinavir.
Setting [5] is: from regression of absorptive clearance vs water flux.

Consider `Cc1cccc(C)c1OCC(=O)N[C@@H](Cc1ccccc1)[C@@H](O)C[C@H](Cc1ccccc1)NC(=O)[C@H](C(C)C)N1CCCNC1=O` [Pure Lopinavir, Lopinavir], for which the “ARL (anatomical reserve length)” value in data set [1] is −240.22 cm; in data set [2], −261.18 cm. Further, the “%Fa/L (percentage fraction absorbed per unit length)” value is reported as 1.17 (0.27) %cm^−1 in data set [1] (SEM in brackets, n = 3) and 1.61 (0.454) %cm^−1 in data set [2] (SEM in brackets, n = 3). The “L95% (required length for 95% absorption)” value in data set [1] (SEM in brackets, n = 3) is listed as 339.54 (79.03) cm; in data set [1] (setting [4]) it was 339.54 cm; in data set [2] (SEM in brackets, n = 3), 276.18 (121.5) cm; in data set [2] (setting [4]) it was 276.18 cm. In addition, the “Rout/Rin (fraction remaining after absorption)” value is 0.657 (0.083) in data set [1] (SEM in brackets, n = 3) and 0.759 (0.068) in data set [2] (SEM in brackets, n = 3). The figures for the “Absorption pathway: Paracellular” value in data set [1] (setting [5]) and in data set [2] (setting [5]) were 0% and 38.3%, respectively. Also, the “Absorption pathway: Transcellular” value in data set [1] (setting [5]) was found to be 100%; in data set [2] (setting [5]) it was 61.7%. Besides, in data set [3] (1% w/v Tween 80 in phosphate buffer pH 6.8, 37 °C), the “total amount liberated after 1 h” value was 41.85 % of the dose. The “% DE (dissolution efficiency)” value in data set [3] (900 ml 1% w/v Tween 80 in 0.01 M phosphate buffer pH 6.8, 37 °C, 60 min, SD, n = 3) was 24.96 (1.48) %.

The values above are taken from paper PMC9272570 (Journal of Drug Delivery Science and Technology, 2022).
